Experiments:
[1] = molecular target: Aldo-keto reductase family 1 member B1 (Bos taurus, UniProt P16116); test: Inhibition of bovine lens aldose reductase using DL-glyceraldehyde as substrate assessed as NADPH oxidation measured for 10 mins by spectrophotometric analysis
Method in brief: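 Aldose reductase isolated from bovine lens (enzyme at 750 µg/mL protein) in 50 mM PBS pH 6.2 with β-mercaptoethanol, Li2SO4 and NADPH, compounds across a 0.1–10 range. Reaction started with DL-glyceraldehyde. Fall in NADPH absorbance at 340 nm followed for 10 min.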

[2] = Induction of nitric oxide release at 10^-4 M after 1 hr by Griess assay in presence of L-cysteine relative to control; type: physicochemical; conditions: 100 µM
Method in brief: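 Thiol-triggered NO release: compounds at final 10^-4 M incubated 1 h at 37 °C with L-cysteine. 1 mL of mixture treated with Griess reagent (sulfanilamide, N-naphthylethylenediamine dihydrochloride, phosphoric acid), held 10 min at room temperature, absorbance read at 540 nm. Percent NO released relative to a theoretical maximum of 1 mol NO/mol compound. Sodium nitroprusside served as positive control.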

[3] = molecular target: Aldo-keto reductase family 1 member B1 (Bos taurus) (UniProt P16116); test: Ratio of quercetin IC50 to compound iC50 for bovine lens aldose reductase
[4] = molecular target: Aldo-keto reductase family 1 member B1 (Bos taurus) (UniProt P16116); test: Ratio of 4-(5-hydroxy-4-oxo-2-phenyl-4H-chromen-7-yloxy)butyl nitrate IC50 to compound IC50 for bovine lens aldose reductase

SMILES | IC50 [1] [nM] | Activity [2] [%] | Ratio IC50 [3] | Ratio IC50 [4]
CCCCCCOC(=O)COc1cc(O)c2c(=O)cc(-c3ccc4c(c3)OCCO4)oc2c1 | 2830 | – | – | –
CCOc1cc(O)c2c(=O)cc(-c3ccc(O)c(O)c3)oc2c1 | 604 | – | – | –
O=c1cc(-c2ccc(O)c(O)c2)oc2cc(OCCO[N+](=O)[O-])cc(O)c12 | 168 | 1.07 | – | –
CCCCOc1cc(O)c2c(=O)cc(-c3ccc4c(c3)OCCO4)oc2c1 | 1250 | – | – | –
O=c1cc(-c2ccc3c(c2)OCCO3)oc2cc(OCCO[N+](=O)[O-])cc(O)c12 | 99 | 2.111 | 28.5 | –
CCCCCCOc1cc(O)c2c(=O)cc(-c3ccc(O)c(O)c3)oc2c1 | 1810 | – | – | –
O=c1cc(-c2ccc(O)c(O)c2)oc2cc(O)cc(O)c12 [LUTEOLIN] | 754 | – | – | –
O=c1cc(-c2ccc3c(c2)OCCO3)oc2cc(OCCCCO[N+](=O)[O-])cc(O)c12 | 127 | 2.813 | – | 2.3
O=C(COc1cc(O)c2c(=O)cc(-c3ccc4c(c3)OCCO4)oc2c1)OCCCCCCO[N+](=O)[O-] | 1300 | 1.14 | – | –
O=C(COc1cc(O)c2c(=O)cc(-c3ccc4c(c3)OCCO4)oc2c1)OCCO[N+](=O)[O-] | 445 | 1.018 | – | –
CCOc1cc(O)c2c(=O)cc(-c3ccc4c(c3)OCCO4)oc2c1 | 1190 | – | – | –
CCCCCCOc1cc(O)c2c(=O)cc(-c3ccc4c(c3)OCCO4)oc2c1 | 1710 | – | – | –
CCCCOc1cc(O)c2c(=O)cc(-c3ccc(O)c(O)c3)oc2c1 | 769 | – | – | –
CCOC(=O)COc1cc(O)c2c(=O)cc(-c3ccc4c(c3)OCCO4)oc2c1 | 506 | – | – | –
O=c1cc(-c2ccc(O)c(O)c2)oc2cc(OCCCCO[N+](=O)[O-])cc(O)c12 | 472 | 2.345 | – | –
O=c1cc(-c2ccc(O)c(O)c2)oc2cc(OCCCCCCO[N+](=O)[O-])cc(O)c12 | 491 | 4.637 | – | –
O=C(COc1cc(O)c2c(=O)cc(-c3ccc4c(c3)OCCO4)oc2c1)OCCCCO[N+](=O)[O-] | 491 | 1.351 | – | –
CCCCOC(=O)COc1cc(O)c2c(=O)cc(-c3ccc4c(c3)OCCO4)oc2c1 | 523 | – | – | –
O=c1cc(-c2ccc3c(c2)OCCO3)oc2cc(OCCCCCCO[N+](=O)[O-])cc(O)c12 | 445 | 1.328 | – | –
